From ChEMBL document CHEMBL1156778, “Synthesis and structure-activity studies of biphenyl analogues of the tuberculosis drug (6S)-2-nitro-6-{[4-(trifluoromethoxy)benzyl]oxy}-6,7-dihydro-5H-imidazo[2,1-b][1,3]oxazine (PA-824)” (J Med Chem, 2010)
In brackets after ≈: the same amount, converted by molar mass.

Tests used:
[1] = system: Mycobacterium tuberculosis; assay: Antitubercular activity against Mycobacterium tuberculosis H37Rv in aerobic condition after 7 days by microplate alamar blue assay; format: functional; details: 168 h
In short: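 M. tuberculosis H37Rv, replicating culture; 8-day microplate assay with Alamar blue added on day 7 to read growth. […] Mean of at least two independent determinations ± SD.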

Vero = assay: Cytotoxicity against african green monkey Vero cells after 72 hrs by MTS assay; format: cell-based; details: Chlorocebus sabaeus
In short: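 VERO cells (CCL-81), 72 h exposure, tetrazolium dye read-out.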

[2] = system: Mycobacterium tuberculosis; assay: Antitubercular activity against Mycobacterium tuberculosis H37Rv in anaerobic condition after 7 days by low oxygen recovery assay; format: functional; details: 168 h

SMILES | MIC [1] | IC50 (Vero) | MIC [2]
CSc1cccc(-c2cccc(CO[C@@H]3COc4nc([N+](=O)[O-])cn4C3)c2)c1 | 0.07 µM (≈ 0.0278 µg/mL) | > 125 µM | 1.4 µM (≈ 0.556 µg/mL)
Nc1cccc(-c2ccc(CO[C@@H]3COc4nc([N+](=O)[O-])cn4C3)cc2)c1 | 0.12 µM (≈ 0.044 µg/mL) | > 125 µM | 1.4 µM (≈ 0.513 µg/mL)
O=[N+]([O-])c1cn2c(n1)OC[C@@H](OCc1ccc(-c3ccccc3F)cc1)C2 | 0.19 µM (≈ 0.0702 µg/mL) | > 125 µM | 0.67 µM (≈ 0.247 µg/mL)
N#Cc1ccc(-c2cccc(CO[C@@H]3COc4nc([N+](=O)[O-])cn4C3)c2)cc1 | 0.23 µM (≈ 0.0866 µg/mL) | > 125 µM | 4.8 µM (≈ 1.81 µg/mL)
COc1cc(-c2ccc(CO[C@@H]3COc4nc([N+](=O)[O-])cn4C3)cc2)ccc1F | 0.045 µM (≈ 0.018 µg/mL) | > 125 µM | 1.5 µM (≈ 0.599 µg/mL)
O=[N+]([O-])c1cn2c(n1)OC[C@@H](OCc1ccc(-c3cc(F)c(F)c(F)c3)cc1)C2 | 0.04 µM (≈ 0.0162 µg/mL) | > 125 µM | 0.76 µM (≈ 0.308 µg/mL)
CC(C)(C)OCc1ccc(-c2ccc(CO[C@@H]3COc4nc([N+](=O)[O-])cn4C3)cc2)cc1 | 0.077 µM (≈ 0.0337 µg/mL) | > 125 µM | 3.1 µM (≈ 1.36 µg/mL)
O=[N+]([O-])c1cn2c(n1)OC[C@@H](OCc1ccc(-c3cccc(C(F)(F)F)c3)cc1)C2 | 0.067 µM (≈ 0.0281 µg/mL) | > 125 µM | 1.3 µM (≈ 0.545 µg/mL)
CSc1ccccc1-c1ccc(CO[C@@H]2COc3nc([N+](=O)[O-])cn3C2)cc1 | 0.087 µM (≈ 0.0346 µg/mL) | > 125 µM | 1.4 µM (≈ 0.556 µg/mL)
CC(C)c1cccc(-c2ccc(CO[C@@H]3COc4nc([N+](=O)[O-])cn4C3)cc2)c1 | 0.14 µM (≈ 0.0551 µg/mL) | > 125 µM | 4.2 µM (≈ 1.65 µg/mL)
O=[N+]([O-])c1cn2c(n1)OC[C@@H](OCc1ccc(-c3cccc(O)c3)cc1)C2 | 0.14 µM (≈ 0.0514 µg/mL) | > 125 µM | 3.1 µM (≈ 1.14 µg/mL)
O=[N+]([O-])c1cn2c(n1)OC[C@@H](OCc1ccc(-c3cccc(OC(F)(F)F)c3)cc1)C2 | 0.077 µM (≈ 0.0335 µg/mL) | > 125 µM | 1.4 µM (≈ 0.61 µg/mL)
O=[N+]([O-])c1cn2c(n1)OC[C@@H](OCc1ccc(-c3cccc(F)c3)cc1)C2 | 0.045 µM (≈ 0.0166 µg/mL) | > 125 µM | 2.2 µM (≈ 0.813 µg/mL)
O=[N+]([O-])c1cn2c(n1)OC[C@@H](OCc1ccc(-c3ccc(OC(F)(F)F)c([N+](=O)[O-])c3)cc1)C2 | 0.045 µM (≈ 0.0216 µg/mL) | > 125 µM | 1.6 µM (≈ 0.769 µg/mL)
O=[N+]([O-])c1cn2c(n1)OC[C@@H](OCc1ccc(-c3ccccc3C(F)(F)F)cc1)C2 | 0.077 µM (≈ 0.0323 µg/mL) | > 125 µM | 1.6 µM (≈ 0.671 µg/mL)
N#Cc1cccc(-c2ccc(CO[C@@H]3COc4nc([N+](=O)[O-])cn4C3)cc2)c1 | 0.12 µM (≈ 0.0452 µg/mL) | > 125 µM | 1.3 µM (≈ 0.489 µg/mL)
CSc1cccc(-c2ccc(CO[C@@H]3COc4nc([N+](=O)[O-])cn4C3)cc2)c1 | 0.077 µM (≈ 0.0306 µg/mL) | > 125 µM | 0.95 µM (≈ 0.378 µg/mL)
O=[N+]([O-])c1cn2c(n1)OC[C@@H](OCc1cccc(-c3ccccc3)c1)C2 | 0.095 µM (≈ 0.0334 µg/mL) | > 125 µM | 2.1 µM (≈ 0.738 µg/mL)
O=[N+]([O-])c1cn2c(n1)OC[C@@H](OCc1ccc(-c3ccc(Cl)cc3)cc1)C2 | 0.015 µM (≈ 0.00579 µg/mL) | > 125 µM | 2.7 µM (≈ 1.04 µg/mL)
O=[N+]([O-])c1cn2c(n1)OC[C@@H](OCc1cccc(-c3ccc4ccccc4c3)c1)C2 | 0.12 µM (≈ 0.0482 µg/mL) | > 125 µM | 3.2 µM (≈ 1.28 µg/mL)
CC(C)c1ccc(-c2ccc(CO[C@@H]3COc4nc([N+](=O)[O-])cn4C3)cc2)cc1 | 0.1 µM (≈ 0.0393 µg/mL) | > 125 µM | > 32 µM
COc1cccc(Cl)c1-c1ccc(CO[C@@H]2COc3nc([N+](=O)[O-])cn3C2)cc1 | 0.055 µM (≈ 0.0229 µg/mL) | > 125 µM | 0.74 µM (≈ 0.308 µg/mL)
O=[N+]([O-])c1cn2c(n1)OC[C@@H](OCc1cccc(-c3ccc(F)cc3)c1)C2 | 0.077 µM (≈ 0.0284 µg/mL) | > 125 µM | 3.8 µM (≈ 1.4 µg/mL)
O=[N+]([O-])c1cn2c(n1)OC[C@@H](OCc1cccc(-c3ccc(OC(F)F)cc3)c1)C2 | 0.06 µM (≈ 0.025 µg/mL) | > 125 µM | 2.8 µM (≈ 1.17 µg/mL)
O=[N+]([O-])c1cn2c(n1)OC[C@@H](OCc1ccc(-c3ccc(C(F)(F)F)c(Cl)c3)cc1)C2 | 0.06 µM (≈ 0.0272 µg/mL) | > 125 µM | 0.97 µM (≈ 0.44 µg/mL)

SMILES | MIC [1] | IC50 (Vero) | MIC [2]
O=[N+]([O-])c1cn2c(n1)OC[C@@H](OCc1ccc(-c3ccccc3OC(F)(F)F)cc1)C2 | 0.035 µM (≈ 0.0152 µg/mL) | > 125 µM | 0.97 µM (≈ 0.422 µg/mL)
COc1ccc(-c2ccc(CO[C@@H]3COc4nc([N+](=O)[O-])cn4C3)cc2)cc1 | 0.065 µM (≈ 0.0248 µg/mL) | > 125 µM | 6.8 µM (≈ 2.59 µg/mL)
CC(C)Oc1ccc(-c2ccc(CO[C@@H]3COc4nc([N+](=O)[O-])cn4C3)cc2)cc1 | 0.25 µM (≈ 0.102 µg/mL) | > 125 µM | 3.8 µM (≈ 1.56 µg/mL)
O=[N+]([O-])c1cn2c(n1)OC[C@@H](OCc1ccc(-c3ccc(Cl)c(O)c3)cc1)C2 | 0.2 µM (≈ 0.0804 µg/mL) | > 125 µM | 2.1 µM (≈ 0.844 µg/mL)
O=[N+]([O-])c1cn2c(n1)OC[C@@H](OCc1ccc(-c3cccc(Cl)c3)cc1)C2 | 0.06 µM (≈ 0.0231 µg/mL) | > 125 µM | 1.6 µM (≈ 0.617 µg/mL)
O=[N+]([O-])c1cn2c(n1)OC[C@@H](OCc1ccc(-c3ccccc3Oc3ccccc3)cc1)C2 | 0.06 µM (≈ 0.0266 µg/mL) | > 125 µM | 1.8 µM (≈ 0.798 µg/mL)
O=[N+]([O-])c1cn2c(n1)OC[C@@H](OCc1ccc(-c3ccc4ccccc4c3)cc1)C2 | 0.045 µM (≈ 0.0181 µg/mL) | > 125 µM | 0.87 µM (≈ 0.349 µg/mL)
O=Cc1cccc(-c2ccc(CO[C@@H]3COc4nc([N+](=O)[O-])cn4C3)cc2)c1 | 0.14 µM (≈ 0.0531 µg/mL) | > 125 µM | 0.57 µM (≈ 0.216 µg/mL)
N#Cc1cccc(-c2cccc(CO[C@@H]3COc4nc([N+](=O)[O-])cn4C3)c2)c1 | 0.17 µM (≈ 0.064 µg/mL) | > 125 µM | 3.7 µM (≈ 1.39 µg/mL)
O=[N+]([O-])c1cn2c(n1)OC[C@@H](OCc1ccc(-c3ccccc3)cc1)C2 | 0.045 µM (≈ 0.0158 µg/mL) | > 125 µM | 3.9 µM (≈ 1.37 µg/mL)
O=[N+]([O-])c1cn2c(n1)OC[C@@H](OCc1cccc(-c3ccc(OC(F)(F)F)cc3)c1)C2 | 0.11 µM (≈ 0.0479 µg/mL) | > 125 µM | 2.2 µM (≈ 0.958 µg/mL)
O=[N+]([O-])c1cn2c(n1)OC[C@@H](OCc1ccc(-c3ccccc3Cl)cc1)C2 | 0.15 µM (≈ 0.0579 µg/mL) | > 125 µM | 1.5 µM (≈ 0.579 µg/mL)
O=[N+]([O-])c1cn2c(n1)OC[C@@H](OCc1cccc(-c3cccc(F)c3)c1)C2 | 0.18 µM (≈ 0.0665 µg/mL) | > 125 µM | 2.7 µM (≈ 0.997 µg/mL)
O=Cc1ccccc1-c1ccc(CO[C@@H]2COc3nc([N+](=O)[O-])cn3C2)cc1 | 0.08 µM (≈ 0.0303 µg/mL) | > 125 µM | 0.78 µM (≈ 0.296 µg/mL)
CSc1ccc(-c2ccc(CO[C@@H]3COc4nc([N+](=O)[O-])cn4C3)cc2)cc1 | 0.075 µM (≈ 0.0298 µg/mL) | > 125 µM | 0.95 µM (≈ 0.378 µg/mL)
O=[N+]([O-])c1cn2c(n1)OC[C@@H](OCc1ccc(-c3ccccc3O)cc1)C2 | 0.12 µM (≈ 0.0441 µg/mL) | > 125 µM | 4.6 µM (≈ 1.69 µg/mL)
O=[N+]([O-])c1cn2c(n1)OC[C@@H](OCc1ccc(-c3ccc(F)c(F)c3)cc1)C2 | 0.03 µM (≈ 0.0116 µg/mL) | > 125 µM | 1.2 µM (≈ 0.465 µg/mL)
O=[N+]([O-])c1cn2c(n1)OC[C@@H](OCc1ccc(-c3cccc(OCCO)c3)cc1)C2 | 0.46 µM (≈ 0.189 µg/mL) | > 125 µM | 5.4 µM (≈ 2.22 µg/mL)
COc1c(F)cc(-c2ccc(CO[C@@H]3COc4nc([N+](=O)[O-])cn4C3)cc2)cc1F | 0.045 µM (≈ 0.0188 µg/mL) | > 125 µM | 1.3 µM (≈ 0.543 µg/mL)
CSc1ccc(-c2cccc(CO[C@@H]3COc4nc([N+](=O)[O-])cn4C3)c2)cc1 | 0.095 µM (≈ 0.0378 µg/mL) | > 125 µM | 0.93 µM (≈ 0.37 µg/mL)
O=[N+]([O-])c1cn2c(n1)OC[C@@H](OCc1ccc(-c3ccc(-c4ccccc4)cc3)cc1)C2 | 0.09 µM (≈ 0.0385 µg/mL) | > 125 µM | > 32 µM
COc1ccccc1-c1ccc(CO[C@@H]2COc3nc([N+](=O)[O-])cn3C2)cc1 | 0.065 µM (≈ 0.0248 µg/mL) | > 125 µM | 1.4 µM (≈ 0.534 µg/mL)
CC(C)(C)c1ccc(-c2ccc(CO[C@@H]3COc4nc([N+](=O)[O-])cn4C3)cc2)cc1 | 0.095 µM (≈ 0.0387 µg/mL) | > 125 µM | > 32 µM
O=[N+]([O-])c1cn2c(n1)OC[C@@H](OCc1cccc(-c3ccc(C(F)(F)F)cc3)c1)C2 | 0.12 µM (≈ 0.0503 µg/mL) | > 125 µM | 2.9 µM (≈ 1.22 µg/mL)
